pIC50: −log10 of the molar value. In brackets after ≈: the same amount, converted by molar mass. Activity calls are given as the source filed them. The rule behind the calls is not given here.
What was measured:
[1] = Stability of compound in phosphate buffer assessed as half-life at pH 7.4; type: physicochemical
In short: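 Compound at 10 μM in potassium phosphate buffer pH 7.4 at 37 °C without S9. Sampled at 0 to 60 min and measured by LC/MS/MS. Half-life from the first-order log-linear depletion slope.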

[2] = Metabolic stability in rat intestinal S9 fraction assessed as half-life at 10 uM up to 60 mins by LC/MS/MS analysis; type: ADME, subcellular, Intestine
In short: (§1)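 S9 fraction at 0.8 mg/mL protein in 100 mM potassium phosphate pH 7.4, preincubated 5 min at 37 °C, then compound added at 10 μM final. Aliquots taken at 0, 2, 5, 10, 20, 40 and 60 min, quenched in acetonitrile with internal standard, and prodrug measured by LC/MS/MS. First-order half-life taken from the log-linear depletion slope.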

[3] = Metabolic stability in rat liver S9 fraction assessed as half-life at 10 uM up to 60 mins by LC/MS/MS analysis; type: ADME, subcellular; in short: as §1
[4] = Metabolic stability in human intestinal S9 fraction assessed as half-life at 10 uM up to 60 mins by LC/MS/MS analysis; type: ADME, subcellular, Intestine; in short: as §1
[5] = Metabolic stability in human liver S9 fraction assessed as half-life at 10 uM up to 60 mins by LC/MS/MS analysis; type: ADME, subcellular; in short: as §1
[6] = Oral bioavailability in Sprague-Dawley rat at 10 mg/kg by LC/MS/MS analysis; type: ADME, organism-based; settings: in vivo
In short: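 Jugular vein-cannulated male Sprague Dawley rats (180–200 g, n = 3/route). Intravenous arm: active acid at 10 mg/kg in 0.9% saline, plasma sampled 0.08–8 h. Oral arm: prodrug at a dose equivalent to 10 mg/kg acid in 25:75 PEG 400/WFI, plasma sampled 0.25–24 h. Levels by LC/MS/MS; F = (AUCpo/AUCiv) × 100.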

[7] = Inhibition of beta lactamase TEM-1 in Escherichia coli assessed as decrease in enzyme activity using nitrocefin as chromogenic substrate incubated for 10 mins by […] plate reader analysis
[8] = Inhibition of beta lactamase TEM-1 in Escherichia coli assessed as decrease in enzyme activity using nitrocefin as chromogenic substrate incubated for 60 mins by […] plate reader analysis
[9] = Inhibition of beta lactamase AmpC in Pseudomonas aeruginosa assessed as decrease in enzyme activity using nitrocefin as chromogenic substrate incubated for 10 mins by […] plate reader analysis
[10] = Inhibition of beta lactamase AmpC in Pseudomonas aeruginosa assessed as decrease in enzyme activity using nitrocefin as chromogenic substrate incubated for 60 mins by […] plate reader analysis
[11] = Inhibition of beta lactamase OXA-48 in Klebsiella pneumoniae assessed as decrease in enzyme activity using nitrocefin as chromogenic substrate incubated for 10 mins by […] plate reader analysis
Escherichia coli [12] = experiment: Antibacterial activity against Escherichia coli ARC3627 assessed as reduction in bacterial growth by CLSI based broth dilution method; type: functional
In short: (§2)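 Broth microdilution in CAMHB following CLSI.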

Klebsiella pneumoniae [13] = experiment: Antibacterial activity against Klebsiella pneumoniae ARC561 assessed as reduction in bacterial growth by CLSI based broth dilution method; type: functional; in short: as §2
Escherichia coli [14] = experiment: Inhibition of beta-lactamase activity in Escherichia coli ARC3627 assessed as MIC for cefpodoxime antibacterial activity at 4 ug/ml by CLSI based broth dilution method (Rvb >64 ug/ml); settings: dose 4.0 µg/ml
Klebsiella pneumoniae [15] = experiment: Inhibition of beta-lactamase activity in Klebsiella pneumoniae ARC561 assessed as MIC for cefpodoxime antibacterial activity at 4 ug/ml by CLSI based broth dilution method (reference value: 32 ug/ml); settings: dose 4.0 µg/ml
[16] = Inhibition of beta lactamase OXA-48 in Klebsiella pneumoniae assessed as decrease in enzyme activity using nitrocefin as chromogenic substrate incubated for 60 mins by absorbance plate reader analysis
Klebsiella pneumoniae [17] = experiment: Antibacterial activity against Klebsiella pneumoniae ARC 6082 drug resistant clinical isolates assessed as reduction in bacterial growth by CLSI based broth dilution method; type: functional
In short: (§3)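 Broth microdilution per CLSI in cation-adjusted Mueller–Hinton broth against drug-resistant clinical isolates; MIC read as the lowest concentration preventing bacterial growth.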

Klebsiella pneumoniae [18] = experiment: Antibacterial activity against Klebsiella pneumoniae ARC 6088 carbapenem-resistant clinical isolates assessed as reduction in bacterial growth by CLSI based broth dilution method; type: functional; in short: as §3
Klebsiella pneumoniae [19] = experiment: Antibacterial activity against Klebsiella pneumoniae ARC 6098 drug resistant clinical isolates assessed as reduction in bacterial growth by CLSI based broth dilution method; type: functional; in short: as §3
Klebsiella pneumoniae [20] = experiment: Antibacterial activity against Klebsiella pneumoniae ARC 6107 carbapenem resistant clinical isolates assessed as reduction in bacterial growth by CLSI based broth dilution method; type: functional; in short: as §3
Klebsiella oxytoca = experiment: Antibacterial activity against Klebsiella oxytoca ARC 5389 carbapenem resistant clinical isolates assessed as reduction in bacterial growth by CLSI based broth dilution method; type: functional; in short: as §3
Citrobacter freundii = experiment: Antibacterial activity against Citrobacter freundii ARC 3518 carbapenem resistant clinical isolates assessed as reduction in bacterial growth by CLSI based broth dilution method; type: functional; in short: as §3
Enterobacter cloacae [21] = experiment: Antibacterial activity against Enterobacter cloacae ARC 6049 drug resistant clinical isolates assessed as reduction in bacterial growth by CLSI based broth dilution method; type: functional; in short: as §3
Enterobacter cloacae [22] = experiment: Antibacterial activity against Enterobacter cloacae ARC 6055 drug resistant clinical isolates assessed as reduction in bacterial growth by CLSI based broth dilution method; type: functional; in short: as §3
Escherichia coli [23] = experiment: In vivo antibacterial activity against multidrug-resistant Escherichia coli ARC 2687 infected in CD-1 mouse model of neutropenic thigh infection assessed as colony forming unit at 50 mg/kg, po administered at 6 hrs interval; type: functional, organism-based
In short: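 Female CD-1 mice (20–22 g, 3/arm) made neutropenic with ip cyclophosphamide, 150 mg/kg on day −4 and 100 mg/kg on day −1. Each thigh received an im inoculum of 5.5 × 10^6–1.6 × 10^7 CFU from saline suspension (OD625 0.1, diluted). Dosing began 2 h post-infection, q6h. Oral agents were given in 0.5% HPMC/0.1% Tween 80; meropenem was given sc in water. Thighs were taken at 24 h, homogenized and plated on TSA (35 °C overnight) for CFU counts.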

Row | SMILES | pIC50 [7] | pIC50 [8] | pIC50 [9] | pIC50 [10] | pIC50 [11] | MIC (Escherichia coli [12]) [µg/mL] | MIC (Klebsiella pneumoniae [13]) [µg/mL] | MIC (Escherichia coli [14]) [µg/mL] | MIC (Klebsiella pneumoniae [15]) [µg/mL] | pIC50 [16] | further results
1 | CCOC(=O)[C@H](F)ON1C(=O)N2C[C@H]1C=C(C)[C@H]2C(=O)NCCS(N)(=O)=O |  |  |  |  |  |  |  |  |  |  | half-life [1]: 26 min; half-life at 10 µM [2]: 20 min; half-life at 10 µM [3]: 10 min; half-life at 10 µM [4]: 22 min; half-life at 10 µM [5]: 9.9 min; bioavailability [6]: 4%
2 | CC1=C[C@@H]2CN(C(=O)N2OC(C)(F)C(=O)O)[C@@H]1C(N)=O (stereo not given in full) | 6.17 | 6.64 | 5.85 | 6.40 | 4.05 | > 32 | > 32 | 2 (≈ 6.96 µM) | 2 (≈ 6.96 µM) | 4.66 | 
3 | CC1=C[C@@H](C(N)=O)N2C[C@@H]1N(O[C@@H](F)C(=O)O)C2=O (racemic) | 7.70 | 7.59 | 5.89 | 6.52 | 7.17 |  | > 32 | < 0.06 | 0.06 (≈ 0.22 µM) | 7.72 | 
4 | CCOC(=O)[C@H](F)ON1C(=O)N2C[C@H]1C(C)=C[C@H]2C(N)=O (racemic) |  |  |  |  |  |  |  |  |  |  | bioavailability [6]: 71%
5 | CC1=C[C@@H]2CN(C(=O)N2O[C@@H](F)C(=O)O)[C@@H]1C(N)=O | 7.89 | 7.72 | 6.74 | 7.15 | 7.20 | 8 (≈ 29.3 µM) | > 32 | 1 (≈ 3.66 µM) | 2 (≈ 7.32 µM) | 7.82 | 
6 | CC1=C[C@@H]2CN(C(=O)N2O[C@@H](F)C(=O)O)[C@@H]1C(=O)NCCNS(N)(=O)=O | 7.26 | 7.08 | 7.28 | 7.85 | 5.70 | 2 (≈ 5.06 µM) | > 32 | < 0.06 | 0.125 (≈ 0.316 µM) | 6.38 | 
7 | COCC1=C(C(=O)O)N2C(=O)[C@@H](NC(=O)/C(=N\OC)c3csc(N)n3)[C@H]2SC1 [CEFPODOXIME] |  |  |  |  |  | > 64 | 32 (≈ 74.9 µM) |  |  |  | MIC (Klebsiella pneumoniae [17]): > 64 µg/mL; MIC (Klebsiella pneumoniae [18]): > 64 µg/mL; MIC (Klebsiella pneumoniae [19]): > 64 µg/mL; MIC (Klebsiella pneumoniae [20]): > 64 µg/mL; MIC (Klebsiella oxytoca): > 64 µg/mL; MIC (Citrobacter freundii): > 64 µg/mL; MIC (Enterobacter cloacae [21]): > 64 µg/mL; MIC (Enterobacter cloacae [22]): > 64 µg/mL; Activity (Escherichia coli [23]): inactive
8 | CC1=C[C@@H]2CN(C(=O)N2O[C@H](F)C(=O)OC(C)C)[C@@H]1C(N)=O |  |  |  |  |  |  |  |  |  |  | bioavailability [6]: 38%
9 | CC1=C[C@@H]2CN(C(=O)N2O[C@@H](F)C(=O)O)[C@@H]1c1nnc(C(N)=O)o1 | 7.77 | 7.62 | 6.44 | 6.74 | 7.59 | 16 (≈ 46.9 µM) | > 32 | 2 (≈ 5.86 µM) | 2 (≈ 5.86 µM) | 8.14 | 
10 | NC(=O)[C@@H]1C(C2CC2)=C[C@@H]2CN1C(=O)N2OC(F)C(=O)O (single isomer, unassigned) | 7.74 | 7.62 | 6.54 | 7.02 | 7.77 | 32 (≈ 107 µM) | > 32 | 2 (≈ 6.68 µM) | 2 (≈ 6.68 µM) | 8.28 | 
11 | CC1=C[C@@H]2CN(C(=O)N2OS(=O)(=O)O)[C@@H]1C(N)=O |  |  | 8.10 | 8.24 | 7.62 | 0.25 (≈ 0.902 µM) | 8 (≈ 28.9 µM) | < 0.06 | < 0.06 | 8.30 | 
12 | NC(=O)[C@@H]1CC[C@@H]2CN1C(=O)N2OS(=O)(=O)O [AVIBACTAM] |  |  |  |  |  | 32 (≈ 121 µM) | > 32 | 0.5 (≈ 1.89 µM) | 1 (≈ 3.77 µM) |  | 

From ChEMBL document CHEMBL4765376, “Discovery of an Orally Available Diazabicyclooctane Inhibitor (ETX0282) of Class A, C, and D Serine β-Lactamases” (J Med Chem, 2020)
